Source: ChEMBL document CHEMBL1152651, “In vivo and in vitro anti-leishmanial activities of 4-nitro-N-pyrimidin- and N-pyrazin-2-ylbenzenesulfonamides, and N2-(4-nitrophenyl)-N1-propylglycinamide” (Bioorg Med Chem, 2009)
Active and inactive are the calls of the source. No cut-off for these calls is given here.

Columns and labels:
[1] = tested on: Leishmania infantum; test: Antileishmanial activity against Leishmania infantum MCAN/ES/92/BCN 83 promastigotes after 48 hrs by resazurin method; assay type: functional, organism-based
In short: (§1)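 L. infantum MCAN/ES/92/BCN 83 promastigotes (Schneider's medium, 20% heat-inactivated FBS, 26 °C), 2.5 × 10^5 per well. Compounds in DMSO were first screened at 1, 10, 100 µg/mL, then 252 to 1.9 µM for active ones. After 48 h at 26 °C, resazurin was added and fluorescence read (ex 535/em 590 nm) for % growth inhibition. Triplicates; IC50 by least-squares linear regression.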

[2] = tested on: Leishmania infantum; test: Antileishmanial activity against Leishmania infantum MCAN/ES/92/BCN 83 promastigotes at 100 ug/ml after 48 hrs by resazurin method; assay type: functional; details: for inhibition of growth at 100 µg/mL: MCAN/ES/92/BCN 83, 48 h, read-out: GI; in short: as §1
[3] = tested on: J774; test: Cytotoxicity against mouse J774 cells after 24 hrs by resazurin reduction test; assay type: cell-based
In short: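 J774 murine macrophages (RPMI 1640, 10% FBS, 37 °C, 5% CO2), 5 × 10^4 cells/well, adhered 24 h. Then exposed to compounds for 24 h. Resazurin added for 3 h; fluorescence read at ex 535/em 590 nm, background subtracted. Each concentration assayed three times.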

[4] = tested on: Nucleic Acid; test: Induction of Cu2+-dependent DNA cleavage in Escherichia coli pUC18 DNA assessed as degradation of super coiled form at 15 to 30 uM after 60 mins by agarose gel electrophoresis in presence of cupric chloride; assay type: nucleic-acid assay
In short: (§2)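 pUC18 plasmid in 0.1 M cacodylate pH 6.0 with CuCl2 + compound (1:1) at 15–45 µM final, plus ascorbate (50-fold excess over Cu(II)). 1 h at 37 °C. Supercoiled, circular and linear forms resolved on 0.8% agarose/0.5× TBE gel with ethidium bromide, 80 V, about 2 h.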

[5] = tested on: Nucleic Acid; test: Induction of Cu2+-dependent DNA cleavage in Escherichia coli pUC18 DNA assessed as degradation of super coiled form at 45 uM after 60 mins by agarose gel electrophoresis in presence of cupric chloride; assay type: nucleic-acid assay; in short: as §2
[6] = tested on: Leishmania infantum; test: Antileishmanial activity against Leishmania infantum MCAN/ES/92/BCN 83 promastigotes-infected in BALB/c mouse assessed as reduction of parasite burden in spleen at 5 mg/kg, ip once daily for 10 days by limit dilution assay relative to control; parameters: scale not given: the % may be the effect or the level left; details: route intraperitoneal
[7] = tested on: Mus musculus; test: Toxicity in BALB/c mouse assessed as reduction hair loss at 5 mg/kg, ip once daily; details: in vivo
[8] = tested on: Calf thymus DNA; test: Binding affinity to calf thymus DNA assessed as melting temperature (Rvb Tm = 53.8 degC); assay type: nucleic-acid assay; details: Bos taurus
[9] = tested on: Calf thymus DNA; test: Binding affinity to calf thymus DNA assessed as increase in DNA viscosity at 1 to 30 uM by viscometer; assay type: nucleic-acid assay; details: Bos taurus
In short: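 Ubbelohde viscometer at 25.0 or 37.0 °C. Compounds in DMF/cacodylate buffer (pH 6) 2:10 added to 50 µM CT-DNA in cacodylate buffer; final 1–30 µM. Flow times in triplicate, η = t − t0. Plotted as (η/η0)^1/3 versus the compound/DNA ratio.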

[10] = tested on: Nucleic Acid; test: Induction of supercoiled Escherichia coli pUC18 DNA cleavage at 6 to 60 uM after 60 mins by agarose gel electrophoresis; assay type: nucleic-acid assay
In short: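 Supercoiled pUC18 plasmid in 0.1 M cacodylate buffer pH 6.0 with compound at 6–60 µM final, 1 h at 37 °C. Analysed by 0.8% agarose gel in 0.5× TBE with ethidium bromide, 80 V, about 2 h.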

[11] = tested on: Leishmania infantum; test: Antileishmanial activity against Leishmania infantum MCAN/ES/92/BCN 83 promastigotes-infected in BALB/c mouse assessed as reduction of parasite burden in liver at 5 mg/kg, ip once daily for 10 days by limit dilution assay relative to control; parameters: scale not given: the % may be the effect or the level left; details: route intraperitoneal
[12] = tested on: Mus musculus; test: Toxicity in BALB/c mouse assessed as reduction in body weight at 5 mg/kg, ip once daily; details: in vivo
[13] = Leishmania infantum, MCAN/ES/92/BCN 83, 48 h, read-out: IC50
[14] = Mus musculus, J774, 24 h, read-out: IC50

| SMILES | IC50 [1, 13] [µM] | inhibition of growth at 100 µg/mL [2] [%] | other results |
| --- | --- | --- | --- |
| O=[N+]([O-])c1ccc(S(=O)(=O)Nc2ccccn2)cc1 | > 256 | 39.3 |  |
| O=S(=O)(Nc1ncccn1)c1ccc(Br)cc1 |  |  | IC50 [1]: Not Active; IC50 ([3]; j774): Not Active; growth inhibition (GI) [2]: inactive |
| O=S(=O)(Nc1ncccn1)c1ccc(F)cc1 |  |  | IC50 [1]: Not Active; IC50 ([3]; j774): Not Active; growth inhibition (GI) [2]: inactive |
| CCCNC(=O)CNc1ccc([N+](=O)[O-])cc1 | 156 | 85 | Activity [4]: inactive; Activity [5]: Active; Activity [6]: 99.89%; Activity [7]: Non-toxic; Tm [8]: 54 °C; Activity [9]: inactive; IC50 [3, 14]: > 256 µM; Activity [10]: inactive; Activity [11]: 97.95%; Activity [12]: Non-toxic |
| O=[N+]([O-])c1ccc(S(=O)(=O)Nc2cccnc2)cc1 | > 256 | 35.7 |  |
| Cc1cc(NS(=O)(=O)c2ccccc2)no1 | > 256 | 17.9 |  |
| O=[N+]([O-])c1ccc(S(=O)(=O)Nc2cnccn2)cc1 | 66.2 | 90.8 | Activity [6]: 99.44%; Activity [7]: Non-toxic; IC50 [3, 14]: > 256 µM; Activity [11]: 99.28%; Activity [12]: Non-toxic |
| O=S(=O)(Nc1ncccn1)c1ccccc1 | > 256 | 20.3 |  |
| O=S(=O)(Nc1ccc2c(c1)CCC2)c1ccc(Cl)cc1 | > 256 | 49.9 |  |
| Cc1cc(C)nc(NS(=O)(=O)c2ccc(Cl)cc2)n1 | 224 | 71.5 | IC50 [3, 14]: > 256 µM |
| O=S(=O)(Nc1cnccn1)c1ccccc1 | > 256 | 37 |  |
| Cc1cc(NS(=O)(=O)c2ccc([N+](=O)[O-])cc2)n[nH]1 | 164 | 71.5 | IC50 [3, 14]: > 256 µM |
| O=[N+]([O-])c1ccc(S(=O)(=O)Nc2ccncc2)cc1 | > 256 | 46.3 |  |
| O=[N+]([O-])c1ccc(S(=O)(=O)Nc2nccs2)cc1 [PARA-NITROSULFATHIAZOLE] | > 256 | 58.6 |  |
| O=S(=O)(Nc1nccs1)c1ccc(Cl)cc1 | > 256 | 65 |  |
| Cc1cc(NS(=O)(=O)c2ccc([N+](=O)[O-])cc2)no1 | 126 | 85.6 | IC50 [3, 14]: > 256 µM |
| O=[N+]([O-])c1ccccc1S(=O)(=O)Nc1ncccn1 | > 256 | 40.6 |  |

| SMILES | IC50 [1, 13] [µM] | inhibition of growth at 100 µg/mL [2] [%] | other results |
| --- | --- | --- | --- |
| O=[N+]([O-])c1ccc(S(=O)(=O)Nc2ncccn2)cc1 | 100 | 92.7 | Activity [4]: inactive; Activity [5]: Active; Activity [6]: 99.82%; Activity [7]: Non-toxic; Tm [8]: 54.2 °C; Activity [9]: inactive; IC50 [3, 14]: > 256 µM; Activity [10]: inactive; Activity [11]: 97.58%; Activity [12]: Non-toxic |
| Cc1cc(C)nc(NS(=O)(=O)c2ccc([N+](=O)[O-])cc2)n1 | > 256 | 33.3 |  |
| O=[N+]([O-])c1ccc(S(=O)(=O)Nc2ccc3c(c2)CCC3)cc1 | < 1 | 91.9 | IC50 [3, 14]: 61 µM |
| O=[N+]([O-])c1ccc(S(=O)(=O)Nc2ccc3[nH]ncc3c2)cc1 | 14.5 | 88.2 | IC50 [3, 14]: > 256 µM |
| Cc1cc(NS(=O)(=O)c2ccc(Cl)cc2)no1 | > 256 | 15.7 |  |
| Cc1cnc(NS(=O)(=O)c2ccc([N+](=O)[O-])cc2)s1 | > 256 | 36.7 |  |
| O=S(=O)(Nc1ccc2c(c1)CCC2)c1ccccc1 | > 256 | 45.3 |  |
| O=S(=O)(Nc1cnccn1)c1ccc(Cl)cc1 | > 256 | 25.3 |  |
| Nc1ccc(S(=O)(=O)Nc2ncccn2)cc1 [SULFADIAZINE] |  |  | IC50 [1]: Not Active; IC50 ([3]; j774): Not Active; growth inhibition (GI) [2]: inactive |
| O=S(=O)(Nc1ncccn1)c1ccc(Cl)cc1 |  |  | IC50 [1]: Not Active; IC50 ([3]; j774): Not Active; growth inhibition (GI) [2]: inactive |
| O=[N+]([O-])c1cccc(S(=O)(=O)Nc2ncccn2)c1 |  |  | IC50 [1]: Not Active; IC50 ([3]; j774): Not Active; growth inhibition (GI) [2]: inactive |
| Cc1csc(NS(=O)(=O)c2ccc([N+](=O)[O-])cc2)n1 | > 256 | 55.6 |  |
| Cc1cnc(NS(=O)(=O)c2ccccc2)s1 | > 256 | 69 |  |
| CS(=O)(=O)Nc1ncccn1 |  |  | IC50 [1]: Not Active; IC50 ([3]; j774): Not Active; growth inhibition (GI) [2]: inactive |
| Cc1cnc(NS(=O)(=O)c2ccc(Cl)cc2)s1 | > 256 | 74.5 |  |
| COc1ccc(S(=O)(=O)Nc2ncccn2)cc1 | > 256 | 29.6 |  |
